Experimental data: PubChem BioAssay AID775 (SRMLSC, 2007)
Out of some 130,000 compounds screened, about 900 (0.69%) were called active.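 Rule for the calls: active = inhibition above a set limit, placed 3 SD over the median of all compounds (cut at about 26% in these data); inactive = the rest.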 The full list was thinned out, with actives kept by preference.

Assay: compounds extending yeast replicative lifespan, primary screen, S. cerevisiae, OD615 (AID 775);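 note: 0% = nicotinamide-treated wells and 100% = cells grown without nicotinamide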
Settings: S. cerevisiae growth with nicotinamide, at 10 µM, stronger effect = higher value, deaD strain in restrictive glucose medium
In short: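 assay system = DeaD-strain S. cerevisiae | buffer or medium = restrictive glucose medium | reagent = 1.5 mM nicotinamide | compound = 10 µM single point, 0.25% DMSO | incubation = 48 h compound exposure at 30 °C, humidified | signal = OD615 measurement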

SMILES | inhibition of the nicotinamide effect
Cc1cc(C)c(NC(=S)N2CCCC2C(=O)O)c(C)c1 (centres undefined) | -4.99% (inactive)
CCn1c(NC(=O)c2nn(C)cc2Br)nc2ccccc21 | -7.14% (inactive)
CC(NC(=S)Nc1ccc(S(N)(=O)=O)cc1)c1ccc2c(c1)OCO2 (centres undefined) | -4.33% (inactive)
O=C1CC(c2ccccc2)CC(O)=C1C=NCCN1CCOCC1 (centres undefined) | 70.8% (active)
CCCCSc1[nH]c(=O)c(C(=O)OCC)cc1C#N | 35.7% (active)
CCc1cc(-c2n[nH]c(=S)n2CC(C)C)cs1 | 7.5% (inactive)
CCCN1Cc2cccc(C(=O)Nc3ccc(S(=O)(=O)N4CCCCCC4)cc3)c2C1=O | -3.05% (inactive)
O=C(NCCOCc1ccc(Cl)cc1)c1ncn[nH]1 | 1.27% (inactive)
COc1ccc(-n2c(C)cc(C(=O)COC(=O)c3cc(OC)c(OC)cc3NC(=O)c3cccs3)c2C)cc1 | 1.08% (inactive)
CCN(CC)S(=O)(=O)c1cccc(-c2n[nH]c(=S)n2/N=C/c2ccc(C(=O)OC)cc2)c1 | -2.04% (inactive)
COc1ccc(S(=O)(=O)Nc2c(C)n(C)n(-c3ccccc3)c2=O)cc1 | -9.71% (inactive)
CC1Cc2ccccc2N1C(=O)CSc1nc2ccccc2o1 (centres undefined) | -13.2% (inactive)
CCOC12CC(C)(C)CC(C)(CC3=C1C(=O)CC(C)(C)C3)C2 (centres undefined) | 7.4% (inactive)
O=C(CCCN1C(=O)/C(=C/c2ccco2)SC1=S)Nc1ccccc1 | 4.28% (inactive)
CC(C)C(=O)N1CCN(CCN=CC2=C(O)CC(c3ccco3)CC2=O)CC1 (centres undefined) | -8.76% (inactive)
O=C(/C=C/Sc1ncn[nH]1)c1ccc(Cl)cc1 | 44.7% (active)
COc1ccc([C@H]2[C@H](C(C)=O)N3N=Cc4ccccc4C3C23C(=O)OC(C)(C)OC3=O)cc1 (some centres undefined) | 30.5% (active)
O=C1/C(=C\c2cccnc2)CN(Cc2ccccc2)C/C1=C\c1cccnc1 | 54.9% (active)
O=S(=O)(NCCSc1ccccn1)c1ccc(Cl)cc1 | 10.5% (inactive)
Cc1csc(NC(=S)Nc2cccc(Cl)c2)n1 | -1.45% (inactive)
CC12CCC(C(=O)N(c3cccc(Cl)c3)C1=O)C2(C)C (centres undefined) | 3.45% (inactive)
Cc1cc(C(=O)NNC(=S)Nc2ccccc2C)cs1 | 4.51% (inactive)
CC1Cc2ccccc2N1C(=O)Cn1cnc2ccccc2c1=O (centres undefined) | 55.5% (active)
O=C(CSc1nc2ccccc2o1)N1c2ccccc2Sc2ccc(Cl)cc21 | -7.73% (inactive)

SMILES | inhibition of the nicotinamide effect
O=C(O)c1cccc2c1C(=O)N(C1CCCCC1)C2 | 63.7% (active)
O=c1c2ccccc2nc(CSc2nnnn2-c2ccccc2)n1-c1ccccc1 | -5.7% (inactive)
O=C1OC(c2ccc(Cl)cc2)=N/C1=C\c1cccnc1 | 20.7% (inactive)
O=C(OC1CCOC1=O)c1cccc(S(=O)(=O)Nc2ccc(F)cc2)c1 (centres undefined) | 1.4% (inactive)
O=C(O)c1cccc(N2C(=O)Nc3ccccc3N2O)c1 | 4.66% (inactive)
S=C(Nc1cccc(Cl)c1)Nc1ccc2cn[nH]c2c1 | 32.1% (active)
COC(=O)c1ccccc1SC1CC(=O)N(c2cccc(C)c2)C1=O (centres undefined) | -3.77% (inactive)
CN(c1ccccc1)c1nc(N)c([N+](=O)[O-])c(NCc2ccco2)n1 | 8.11% (inactive)
O=C(NC(CC(=O)N1CCN(c2ccccc2)CC1)c1ccccc1)c1ccccc1Cl (centres undefined) | 35.4% (active)
Cc1cc(C(=O)COc2ccccc2[N+](=O)[O-])c(C)n1-c1cccc(S(=O)(=O)N2CCOCC2)c1 | 1.02% (inactive)
CCOC(=O)N1CCN(C(c2cccnc2)c2ccc3cccnc3c2O)CC1 (centres undefined) | -7.28% (inactive)
C/C(=N/NC(=O)CSc1ccccn1)c1ccc([N+](=O)[O-])cc1 | 1.62% (inactive)
CCN(CC)c1ccc([N+](=O)[O-])cc1C(=O)O | 4.32% (inactive)
Cc1nc2ccccc2n1CC(=O)N/N=C/c1cccs1 | 2.27% (inactive)
NC(=O)c1ccccc1N=Cc1ccc2ccccc2c1 | 8.87% (inactive)
COc1ccc(-c2cc(C(F)(F)F)nc(SCC(=O)Nc3ccc4c(c3)OCO4)n2)cc1OC | 3.91% (inactive)
Cn1c(=O)c(C(=O)Nc2ncccn2)c(O)c2ccccc21 | -13.7% (inactive)
Cc1cccc(C(=O)c2cccc(C)c2)c1 | -6.29% (inactive)
CCOc1ccc(S(=O)(=O)N(CC(=O)O)c2ccccc2)cc1 | -6.31% (inactive)
COc1ccc(C(=O)COC(=O)c2ccc3ccccc3n2)cc1 | -4.94% (inactive)
COc1ccc(/C=C(/CC(=O)Nc2ccc(C)cc2)c2nc3ccccc3s2)cc1 | -0.84% (inactive)
O=C(Nc1cccc([N+](=O)[O-])c1)c1ccc2c(c1)OCO2 | -0.87% (inactive)
O=C1CC(c2cccc(Cl)c2)CC(O)=C1C=Nc1ccccc1 (centres undefined) | -1.47% (inactive)
CCCn1c(=O)c(-c2ccccc2)c(O)c2ccccc21 | 3.34% (inactive)

SMILES | inhibition of the nicotinamide effect
O=C(/C=C/c1ccccc1[N+](=O)[O-])NCC1CCCO1 (centres undefined) | 1.94% (inactive)
CCC(=NC1CC(C)(C)NC(C)(C)C1)C1=C(O)CC(C)(C)CC1=O | 36.4% (active)
N#C/C(=C\c1ccccc1C(F)(F)F)C(=O)Nc1ccccc1F | 6.56% (inactive)
Cc1nn(CC(=O)Nc2ccc(N(C)C)cc2)c(C)c1[N+](=O)[O-] | -0.66% (inactive)
COc1ccc(C)cc1NC(=O)C(OC(=O)c1cccc(S(=O)(=O)N(C)c2ccccc2)c1)c1ccccc1 (centres undefined) | -5.56% (inactive)
COc1ccc(-c2cc(C(F)(F)F)nc(S(C)(=O)=O)n2)cc1OC | 48.9% (active)
Cc1ccc(C)c2[nH]c(=O)c(CCNC(=O)c3cccs3)cc12 | -0.37% (inactive)
Cc1cc(O)ccc1NC1=CC(=O)CC(C)(C)C1 | 11.5% (inactive)
CC(C)(C)c1ccc(C(=O)CSc2ncn[nH]2)cc1 | -10.2% (inactive)
Cc1nccn1CC(=O)N/N=C/c1ccc(O)c(O)c1 | 0.31% (inactive)
COc1ccc(C2C(C(=O)N3CCN(c4ccc(OC)cc4)CC3)c3ccccc3C(=O)N2C)cc1 (centres undefined) | -6.01% (inactive)
Cc1sc(NC(=S)NC(=O)c2cccs2)nc1-c1ccc(CC(C)C)cc1 | -13.7% (inactive)
CCN(c1ccccc1)S(=O)(=O)c1ccc(N)cc1 | -3.49% (inactive)
CC(C)Oc1c(Br)cc(Br)cc1/C=N/NC(N)=S | 0.87% (inactive)
CCn1ncc(CNC(=O)C2(C)CC2(Br)Br)c1C (centres undefined) | 9.74% (inactive)
CN(c1ccccc1)S(=O)(=O)c1cccc(NC(=O)Cc2c(F)cccc2Cl)c1 | 1.53% (inactive)
COc1ccc(C(=O)NNS(=O)(=O)c2ccc(C)cc2)cc1 | 3.8% (inactive)
O=c1nc2s/c(=C\c3ccco3)c(=O)n2nc1Cc1ccccc1 | 26.9% (active)
COC(=O)/C(C#N)=C/c1occc1C | -5.74% (inactive)
CN(C)C(CNC(=O)c1ccc(S(=O)(=O)NCc2ccco2)cc1)c1ccccc1 (centres undefined) | 3.63% (inactive)
Cc1ccc(NN=C2C(=O)OC(C)(C)OC2=O)c(C)c1 | -2.15% (inactive)
Cc1ccc(-c2nnc(SCC(=O)N/N=C/c3cccs3)n2-c2ccc(C)cc2)cc1 | -1.13% (inactive)
NS(=O)(=O)c1ccc(CNC(=O)c2ccc(Cl)cc2[N+](=O)[O-])cc1 | 3.9% (inactive)
CC(=C1C(=O)c2ccccc2C1=O)N1CCN(c2ccccn2)CC1 | 54.4% (active)

SMILES | inhibition of the nicotinamide effect
COc1cc(OC)c(-n2c(C)cc(C=O)c2C)cc1Cl | 39.8% (active)
Cc1cccc(NC(=S)Nc2ccc3cn[nH]c3c2)c1 | 3.23% (inactive)
Nc1nc(SCC(=O)NNc2c(Cl)cc(Cl)cc2Cl)n[nH]1 | 1.57% (inactive)
COC(=O)C1=C(NC(=O)C(C)(C)C)CCS1 | -1.21% (inactive)
O=C(COC(=O)/C=C/c1nc2ccccc2s1)Nc1ccccc1Oc1ccccc1 | -1.04% (inactive)
CC12CN3CC(C)(CN(C1)C3c1ccc(Cl)cc1Cl)C2=O (centres undefined) | 30.1% (active)
O=C(NCCc1ccccc1)C1CCC(Cn2c(=O)c3ccccc3n(Cc3cccnc3)c2=O)CC1 (centres undefined) | 0.76% (inactive)
CC1(c2ccccc2)CC(C)(C)N(C(=O)c2cc([N+](=O)[O-])cc([N+](=O)[O-])c2)c2ccccc21 (centres undefined) | -0.09% (inactive)
CCCCN(CC)C(=O)c1ccc2c(c1)OCO2 | -2.79% (inactive)
CCN(CC(=O)NCCc1ccccc1)S(=O)(=O)c1ccc(C)cc1 | 5.67% (inactive)
COc1ccc(CNc2ccc3c(c2)CCC3)cc1OC | -10.1% (inactive)
COc1cccc(NC(=O)Cc2ccc(C)cc2)c1 | -12.4% (inactive)
O=C(CN1C(=O)NC2(CCCCCC2)C1=O)NCc1cccs1 | 7.48% (inactive)
Cc1cc(/C=C(/C#N)C(=O)Nc2ccc(Cl)cc2)c(C)n1-c1cccnc1 | 0.59% (inactive)
CC1(C)CC(=O)C=C(NC2CC(C)(C)NC(C)(C)C2)C1 | 5.33% (inactive)
CCc1ccc2c(c1)C(c1ccc([N+](=O)[O-])cc1)=NNC(c1ccccc1)=N2 | -1.67% (inactive)
Cc1ccccc1C(OCCN(C)C)C1CCCCC1 (centres undefined) | -0.42% (inactive)
CCOC(=O)c1c(NC(=O)Cn2nc(C(F)(F)F)cc2C)sc2c1CCC2 | -3.99% (inactive)
Cc1cc(Cl)ccc1OCCCC(=O)NCc1ccncc1 | 1.85% (inactive)
CCCN1Cc2cccc(C(=O)NCc3ccccc3)c2C1=O | -14.6% (inactive)
O=C(CN1C(=O)CCC1=O)Nc1ccc(S(=O)(=O)N2CCOCC2)cc1 | -14.7% (inactive)
COc1ccc(C(CC(=O)c2ccccc2)S(=O)(=O)c2ccccc2)cc1 (centres undefined) | -1.04% (inactive)
